According to PMC9116722 (Cancer chemotherapy and pharmacology, 2022):
“Also recorded” adds a separate entry of the source.

Assay: Adverse events
Type: in vivo, human
Method in brief: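 Patients with germline BRCA-mutated cancers, or BRCA-wildtype TNBC or platinum-refractory ovarian cancer, took oral drug continuously twice daily in 28-day cycles. There were nine dose levels from 50 to 500 mg BID under 3+3 escalation, run separately per cohort after the first DLT. Toxicities were graded by CTCAE v4.0, with DLTs assessed during cycle 1.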

C[C@]1(c2nc3c(C(N)=O)cccc3[nH]2)CCCN1 [veliparib]
Any Grade 3 toxicity (BRCAmut, DL9 500/500 mg AM/PM): 1 (14) number of patients (%) | Any Grade 4 toxicity (BRCAmut, DL9 500/500 mg AM/PM): 1 (14) number of patients (%) | Appendicitis, Grade 3 (BRCAmut, DL9 500/500 mg AM/PM): 0 number of patients (%) | Aspartate aminotransferase increased, Grade 3 (BRCAmut, DL9 500/500 mg AM/PM): 0 number of patients (%) | Dehydration, Grade 3 (BRCAmut, DL9 500/500 mg AM/PM): 0 number of patients (%) | Dyspnea, Grade 4 (BRCAmut, DL9 500/500 mg AM/PM): 1 (14) number of patients (%) | Fatigue, Grade 3 (BRCAmut, DL9 500/500 mg AM/PM): 0 number of patients (%) | Headache, Grade 3 (BRCAmut, DL9 500/500 mg AM/PM): 0 number of patients (%) | Hypophosphatemia, Grade 3 (BRCAmut, DL9 500/500 mg AM/PM): 0 number of patients (%) | Lymphocyte count decreased, Grade 3 (BRCAmut, DL9 500/500 mg AM/PM): 1 (14) number of patients (%) | Lymphocyte count decreased, Grade 4 (BRCAmut, DL9 500/500 mg AM/PM): 0 number of patients (%) | Nausea, Grade 3 (BRCAmut, DL9 500/500 mg AM/PM): 0 number of patients (%) | Platelet count decreased, Grade 4 (BRCAmut, DL9 500/500 mg AM/PM): 1 (14) number of patients (%) | Thromboembolic event, Grade 3 (BRCAmut, DL9 500/500 mg AM/PM): 0 number of patients (%) | Thromboembolic event, Grade 4 (BRCAmut, DL9 500/500 mg AM/PM): 0 number of patients (%) | Urinary tract infection, Grade 3 (BRCAmut, DL9 500/500 mg AM/PM): 0 number of patients (%) | Abdominal pain, Grade 3 (BRCAmut, all dose levels): 2 (3) number of patients (%) | Alkaline phosphatase increased, Grade 3 (BRCAmut, all dose levels): 1 (1) number of patients (%) | Anemia, Grade 3 (BRCAmut, all dose levels): 1 (1) number of patients (%) | Anemia, Grade 4 (BRCAmut, all dose levels): 1 (1) number of patients (%) | Any Grade 3/4 toxicity (BRCAmut, all dose levels): 17 (24) number of patients (%) | Any Grade 3 toxicity (BRCAmut, all dose levels): 15 (21) number of patients (%) | Any Grade 4 toxicity (BRCAmut, all dose levels): 3 (4) number of patients (%) | Appendicitis, Grade 3 (BRCAmut, all dose levels): 1 (1) number of patients (%) | Aspartate aminotransferase increased, Grade 3 (BRCAmut, all dose levels): 1 (1) number of patients (%) | Dehydration, Grade 3 (BRCAmut, all dose levels): 1 (1) number of patients (%) | Dyspnea, Grade 4 (BRCAmut, all dose levels): 1 (1) number of patients (%) | Fatigue, Grade 3 (BRCAmut, all dose levels): 1 (1) number of patients (%) | Headache, Grade 3 (BRCAmut, all dose levels): 1 (1) number of patients (%) | Hypophosphatemia, Grade 3 (BRCAmut, all dose levels): 1 (1) number of patients (%) | Lymphocyte count decreased, Grade 3 (BRCAmut, all dose levels): 9 (13) number of patients (%) | Lymphocyte count decreased, Grade 4 (BRCAmut, all dose levels): 1 (1) number of patients (%) | Nausea, Grade 3 (BRCAmut, all dose levels): 2 (3) number of patients (%) | Platelet count decreased, Grade 4 (BRCAmut, all dose levels): 1 (1) number of patients (%) | Thromboembolic event, Grade 3 (BRCAmut, all dose levels): 2 (3) number of patients (%) | Thromboembolic event, Grade 4 (BRCAmut, all dose levels): 1 (1) number of patients (%) | Urinary tract infection, Grade 3 (BRCAmut, all dose levels): 1 (1) number of patients (%) | grade 3/4 decreased lymphocyte count (BRCAwt group): 18% | incidence of grade 3/4 toxicity (BRCAwt group): 29% | Any Grade 3 toxicity (BRCAwt, DL1 50/50 mg AM/PM): 0 number of patients (%) | Basilic vein thrombosis, Grade 3 (BRCAwt, DL1 50/50 mg AM/PM): 0 number of patients (%) | Dyspnea, Grade 3 (BRCAwt, DL1 50/50 mg AM/PM): 0 number of patients (%) | Fatigue, Grade 3 (BRCAwt, DL1 50/50 mg AM/PM): 0 number of patients (%) | Hypophosphatemia, Grade 3 (BRCAwt, DL1 50/50 mg AM/PM): 0 number of patients (%) | Lymphocyte count decreased, Grade 3 (BRCAwt, DL1 50/50 mg AM/PM): 0 number of patients (%) | Any Grade 3 toxicity (BRCAwt, DL2 100/50 mg AM/PM): 1 (33) number of patients (%) | Basilic vein thrombosis, Grade 3 (BRCAwt, DL2 100/50 mg AM/PM): 0 number of patients (%) | Dyspnea, Grade 3 (BRCAwt, DL2 100/50 mg AM/PM): 0 number of patients (%) | Fatigue, Grade 3 (BRCAwt, DL2 100/50 mg AM/PM): 0 number of patients (%) | Hypophosphatemia, Grade 3 (BRCAwt, DL2 100/50 mg AM/PM): 0 number of patients (%) | Lymphocyte count decreased, Grade 3 (BRCAwt, DL2 100/50 mg AM/PM): 1 (33) number of patients (%) | Any Grade 3 toxicity (BRCAwt, DL3 100/100 mg AM/PM): 0 number of patients (%) | Basilic vein thrombosis, Grade 3 (BRCAwt, DL3 100/100 mg AM/PM): 0 number of patients (%) | Dyspnea, Grade 3 (BRCAwt, DL3 100/100 mg AM/PM): 0 number of patients (%) | Fatigue, Grade 3 (BRCAwt, DL3 100/100 mg AM/PM): 0 number of patients (%) | Hypophosphatemia, Grade 3 (BRCAwt, DL3 100/100 mg AM/PM): 0 number of patients (%) | Lymphocyte count decreased, Grade 3 (BRCAwt, DL3 100/100 mg AM/PM): 0 number of patients (%) | Any Grade 3 toxicity (BRCAwt, DL6 200/200 mg AM/PM): 2 (67) number of patients (%) | Basilic vein thrombosis, Grade 3 (BRCAwt, DL6 200/200 mg AM/PM): 1 (33) number of patients (%) | Dyspnea, Grade 3 (BRCAwt, DL6 200/200 mg AM/PM): 0 number of patients (%) | Fatigue, Grade 3 (BRCAwt, DL6 200/200 mg AM/PM): 0 number of patients (%) | Hypophosphatemia, Grade 3 (BRCAwt, DL6 200/200 mg AM/PM): 0 number of patients (%) | Lymphocyte count decreased, Grade 3 (BRCAwt, DL6 200/200 mg AM/PM): 1 (33) number of patients (%) | Any Grade 3 toxicity (BRCAwt, DL7 300/300 mg AM/PM): 0 number of patients (%) | Basilic vein thrombosis, Grade 3 (BRCAwt, DL7 300/300 mg AM/PM): 0 number of patients (%) | Dyspnea, Grade 3 (BRCAwt, DL7 300/300 mg AM/PM): 0 number of patients (%) | Fatigue, Grade 3 (BRCAwt, DL7 300/300 mg AM/PM): 0 number of patients (%) | Hypophosphatemia, Grade 3 (BRCAwt, DL7 300/300 mg AM/PM): 0 number of patients (%) | Lymphocyte count decreased, Grade 3 (BRCAwt, DL7 300/300 mg AM/PM): 0 number of patients (%) | Any Grade 3 toxicity (BRCAwt, DL8 400/400 mg AM/PM): 3 (43) number of patients (%) | Basilic vein thrombosis, Grade 3 (BRCAwt, DL8 400/400 mg AM/PM): 0 number of patients (%) | Dyspnea, Grade 3 (BRCAwt, DL8 400/400 mg AM/PM): 1 (14) number of patients (%) | Fatigue, Grade 3 (BRCAwt, DL8 400/400 mg AM/PM): 1 (14) number of patients (%) | Hypophosphatemia, Grade 3 (BRCAwt, DL8 400/400 mg AM/PM): 1 (14) number of patients (%) | Lymphocyte count decreased, Grade 3 (BRCAwt, DL8 400/400 mg AM/PM): 1 (14) number of patients (%) | Any Grade 3 toxicity (BRCAwt, all dose levels): 8 (29) number of patients (%) | Basilic vein thrombosis, Grade 3 (BRCAwt, all dose levels): 1 (4) number of patients (%) | Dyspnea, Grade 3 (BRCAwt, all dose levels): 1 (4) number of patients (%) | Fatigue, Grade 3 (BRCAwt, all dose levels): 1 (4) number of patients (%) | Hypophosphatemia, Grade 3 (BRCAwt, all dose levels): 1 (4) number of patients (%) | Lymphocyte count decreased, Grade 3 (BRCAwt, all dose levels): 5 (18) number of patients (%) | patients who came off study after non-dose limiting nausea (DL7-DL9): 6 patients | all-grade decreased lymphocyte count (lymphopenia) (all patients): 38% | all-grade nausea (all patients): 65% | grade 3/4 lymphopenia (all patients): 15% | grade 3 or 4 anemia (all patients): 6% | overall tolerability (continuous single-agent): safe and tolerable; also recorded: well-tolerated
